Values belong to the molecule of their own block, whether it stands above or below them.
How the values were obtained:
[1] = Antiproliferative activity against human MCF10A cells after 72 hrs by CellTiter-Glo assay; type: cell-based; details: MCF-10A
Summary of the method: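 Cells were kept at 37 °C, 5% CO2. Media: RPMI-1640 (BT-474, MCF-7), EMEM (Calu-3), McCoy's (SKBR-3), DMEM (MCF-10A), each with 10% FBS, 1% pen-strep and 1% insulin. 10,000 cells per well were dosed with serial dilutions in serum-free medium. Luminescence was read by CellTiter-Glo and IC50 taken from the dose-response curve. Each experiment was run three times (SD).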

[2] = Cell cycle arrest in human BT474 cells assessed as S phase accumulation at 1 uM incubated for 1 hr followed by 24 hrs incubation in drug free medium by propidium iodide staining based flow cytometry (reference value: 8.4 to 13.6%); type: functional; details: BT-474
Summary of the method: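 About 2 × 10⁵ BT-474 cells exposed 1 h, then 24 h in drug-free, serum-free medium. Cells were fixed in 70% ethanol for 2 h at −20 °C, then stained with 100 μg/mL RNase plus 40 μg/mL propidium iodide for 30 min at 4 °C. DNA content was read by FACS (10,000 events). Triplicate.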

[3] = target: T1, Receptor tyrosine-protein kinase erbB-2 (Homo sapiens, UniProt P04626); experiment: Binding affinity to HER2 extracellular domain (unknown origin) by SPR assay
[4] = Cell cycle arrest in human BT474 cells assessed as G0/G1 phase accumulation at 1 uM incubated for 1 hr followed by 24 hrs incubation in drug free medium by propidium iodide staining based flow cytometry; type: functional; details: BT-474
Summary of the method: (§1)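 About 2 × 10⁵ BT-474 cells were exposed to 1 μM for 1 h, then kept 24 h in drug-free, serum-free medium. Cells were fixed in 70% ethanol (2 h, −20 °C) and stained with 100 μg/mL RNase plus 40 μg/mL propidium iodide (4 °C, 30 min). DNA content was read on 10,000 cells by FACS. Experiments were done in triplicate.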

[5] = Cell cycle arrest in human BT474 cells assessed as G2/M phase accumulation at 1 uM incubated for 1 hr followed by 24 hrs incubation in drug free medium by propidium iodide staining based flow cytometry; type: functional; details: BT-474; summary of the method: as §1
[6] = Drug uptake in nucleus of human SKBR3 cells at 5 uM after 4 hrs by DAPI staining based confocal microscopic method; type: ADME, cell-based; details: sk-br-3, 4 h
Summary of the method: (§2)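 SKBR-3 cells were seeded for 24 h, then exposed to 5 μM at 37 °C for 30 min, 4 h or 24 h. Cells were PBS-washed, fixed in methanol at −20 °C for 5 min and mounted with DAPI.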

[7] = Drug uptake in cytoplasm of human SKBR3 cells at 5 uM after 4 hrs by DAPI staining based confocal microscopic method; type: ADME, cell-based; details: sk-br-3, 4 h; summary of the method: as §2
[8] = Antiproliferative activity against human MCF7 cells after 72 hrs by CellTiter-Glo assay; type: functional, cell-based; details: MCF7, 72 h
Summary of the method: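 Cells were kept at 37 °C, 5% CO2. 10,000 cells per well were dosed with serial dilutions in serum-free medium. Luminescence was read by CellTiter-Glo and IC50 taken from the dose-response curve. Each experiment was run three times (SD).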

[9] = Drug degradation in human SKBR3 cells at 50 uM after 4 hrs by HPLC method; type: ADME, cell-based, SK-BR-3; details: read-out: Drug degradation
Summary of the method: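 About 15,000 trypsinised SKBR-3 cells were resuspended with 50 μM (final) conjugate in serum-free medium at 37 °C, one sample per time point (0 min–48 h). Cells were lysed with chilled acetonitrile, sonicated and centrifuged, and the supernatant was cleaned on Sep-Pak. Intact-conjugate peak area was measured by C18 reversed-phase HPLC and expressed relative to time zero. Each time point was run in triplicate.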

[10] = Drug uptake in cytoplasm of human SKBR3 cells at 5 uM after 24 hrs by DAPI staining based confocal microscopic method; type: ADME, cell-based; details: sk-br-3, 24 h; summary of the method: as §2
[11] = Drug uptake in nucleus of human SKBR3 cells at 5 uM after 30 mins by DAPI staining based confocal microscopic method; type: ADME, cell-based; details: sk-br-3, 0.5 h; summary of the method: as §2
[12] = Drug uptake in human MCF7 cells at 5 uM after 24 hrs by DAPI staining based confocal microscopic method; type: ADME, cell-based; details: mcf7, 24 h
[13] = Antiproliferative activity against human SKBR3 cells after 24 hrs by CellTiter-Glo assay; type: functional, cell-based; details: SK-BR-3, 24 h
Summary of the method: (§3)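 10,000 cells per well, plated the day before treatment. Triplicate wells got serially diluted drug (0.001 to 100 μM) in serum-free medium at 37 °C. 1% SDS and 1% DMSO served as controls. After a PBS wash, CellTiter-Glo was added for about 20 min and luminescence read. IC50 came from the dose-response curve. Each experiment was run three times (SD).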

[14] = Antiproliferative activity against human BT474 cells after 24 hrs by CellTiter-Glo assay; type: functional, cell-based; details: BT-474, 24 h; summary of the method: as §3
[15] = Drug uptake in cytoplasm of human SKBR3 cells at 5 uM after 30 mins by DAPI staining based confocal microscopic method; type: ADME, cell-based; details: sk-br-3, 0.5 h
Summary of the method: (§4)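 SKBR-3 cells were seeded and treated 24 h later, then incubated at 37 °C for 30 min, 4 h or 24 h. Cells were fixed with methanol for 5 min at −20 °C and mounted in DAPI.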

[16] = Antiproliferative activity against human Calu3 cells after 24 hrs by CellTiter-Glo assay; type: functional, cell-based; details: Calu-3, 24 h; summary of the method: as §3
[17] = Antiproliferative activity against human Calu3 cells after 48 hrs by CellTiter-Glo assay; type: functional, cell-based; details: Calu-3, 48 h; summary of the method: as §3
[18] = target: T1, Receptor tyrosine-protein kinase erbB-2; experiment: Binding affinity to HER2 domain-4 (unknown origin) by SPR assay
[19] = Drug uptake in human MCF7 cells at 5 uM after 30 mins by DAPI staining based confocal microscopic method; type: ADME, cell-based; details: mcf7, 0.5 h
Summary of the method: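 MCF-7 cells were run like the SKBR-3 imaging: 37 °C for 30 min, 4 h or 24 h, methanol fixation at −20 °C, and DAPI mounting.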

[20] = Antiproliferative activity against human BT474 cells after 48 hrs by CellTiter-Glo assay; type: functional, cell-based; details: BT-474, 48 h; summary of the method: as §3
[21] = Antiproliferative activity against human BT474 spheroids after 3 days by CellTiter-Glo assay; type: functional; details: BT-474, 72 h
Summary of the method: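 They were treated at 0.001–10 μM for 3 days at 37 °C, with 1% SDS and 1% DMSO as controls. Viability was read by 3D CellTiter-Glo luminescence and IC50 taken from the log plot. Each experiment was run three times (SD).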

[22] = Drug uptake in human SKBR3 cells at 5 uM after 24 hrs by DAPI staining based confocal microscopic method; type: ADME, cell-based; details: sk-br-3, 24 h; summary of the method: as §4

T1 sequence (P04626 whole entry, the tested form may be a part): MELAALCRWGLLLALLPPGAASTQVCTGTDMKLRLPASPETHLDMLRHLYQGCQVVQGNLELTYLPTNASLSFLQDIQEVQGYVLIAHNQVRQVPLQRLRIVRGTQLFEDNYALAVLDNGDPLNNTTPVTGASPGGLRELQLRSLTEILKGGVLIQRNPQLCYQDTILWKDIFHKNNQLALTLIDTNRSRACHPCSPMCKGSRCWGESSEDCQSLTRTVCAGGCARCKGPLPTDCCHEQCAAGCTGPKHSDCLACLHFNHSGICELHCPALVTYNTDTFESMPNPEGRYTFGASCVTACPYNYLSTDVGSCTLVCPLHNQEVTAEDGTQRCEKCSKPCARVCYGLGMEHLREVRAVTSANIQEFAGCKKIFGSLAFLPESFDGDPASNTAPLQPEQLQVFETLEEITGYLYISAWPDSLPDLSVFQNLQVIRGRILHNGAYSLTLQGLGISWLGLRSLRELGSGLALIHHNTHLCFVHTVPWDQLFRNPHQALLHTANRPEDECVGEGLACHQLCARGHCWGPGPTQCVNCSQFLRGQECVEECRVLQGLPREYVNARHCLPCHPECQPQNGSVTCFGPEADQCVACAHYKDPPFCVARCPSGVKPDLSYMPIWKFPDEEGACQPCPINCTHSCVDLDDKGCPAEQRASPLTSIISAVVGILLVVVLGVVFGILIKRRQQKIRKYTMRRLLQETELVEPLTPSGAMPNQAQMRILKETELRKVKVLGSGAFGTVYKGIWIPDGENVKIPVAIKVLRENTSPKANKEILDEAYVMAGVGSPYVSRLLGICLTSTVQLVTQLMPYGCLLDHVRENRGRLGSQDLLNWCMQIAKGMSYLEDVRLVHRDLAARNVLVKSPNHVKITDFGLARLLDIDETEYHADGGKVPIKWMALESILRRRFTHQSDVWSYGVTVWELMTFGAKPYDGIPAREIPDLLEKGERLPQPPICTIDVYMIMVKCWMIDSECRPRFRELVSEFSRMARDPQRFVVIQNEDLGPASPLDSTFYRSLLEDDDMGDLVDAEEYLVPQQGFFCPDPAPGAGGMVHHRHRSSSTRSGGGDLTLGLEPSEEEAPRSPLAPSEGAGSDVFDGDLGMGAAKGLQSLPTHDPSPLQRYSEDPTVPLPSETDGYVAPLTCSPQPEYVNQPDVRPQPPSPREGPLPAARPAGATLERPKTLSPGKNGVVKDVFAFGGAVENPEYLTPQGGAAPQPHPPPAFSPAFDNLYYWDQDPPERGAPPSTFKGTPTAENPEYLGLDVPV

Kd [3]: 1 µM
SMILES: N=C(N)NCCC[C@H](N)C(=O)N[C@@H](CC(=O)N[C@@H](Cc1ccccc1)C(=O)O)c1cccc2ccccc12
IC50 [1]: > 50 µM | Activity [2]: 5.7% | Activity [4]: 67% | Activity [5]: 23.6%

SMILES: COc1cccc2c1C(=O)c1c(O)c3c(c(O)c1C2=O)C[C@@](O)(C(=O)CO)C[C@@H]3O[C@H]1C[C@H](NC(=O)CCCC(=O)N[C@@H](CCCNC(=N)N)C(=O)N[C@@H](CC(=O)N[C@@H](Cc2ccccc2)C(=O)O)c2cccc3ccccc23)[C@H](O)[C@H](C)O1
Drug uptake [6]: Active | Drug uptake [7]: Active | IC50 [8]: 0.8 µM | metabolised at 4 h, 50 µM [9]: 50% | Drug uptake [10]: Active | Drug uptake [11]: Active | Drug uptake [12]: Active

Drug uptake [15]: Active | Drug uptake [6]: Active | Kd [18]: 11000 µM | Drug uptake [19]: Active | Drug uptake [11]: Active | Drug uptake [22]: Active
SMILES: COc1cccc2c1C(=O)c1c(O)c3c(c(O)c1C2=O)C[C@@](O)(C(=O)CO)C[C@@H]3O[C@H]1C[C@H](N)[C@H](O)[C@H](C)O1 [DOXORUBICIN]
IC50 [13]: 0.034 µM | IC50 [14]: 0.053 µM | IC50 [16]: 0.27 µM | IC50 [1]: 0.15 µM | IC50 [17]: 0.11 µM | Activity [2]: 3.7% | IC50 [20]: 0.041 µM | IC50 [21]: 0.18 µM

From ChEMBL document CHEMBL3877285, “Design of a doxorubicin-peptidomimetic conjugate that targets HER2-positive cancer cells” (Eur J Med Chem, 2017)
